Results of several laboratories.
Lines come from different studies, so protocols differ. Values after ≈ are worked out from the molar mass of the structure shown.

| SMILES | organism | test | test system | conditions | quantity | result |
| --- | --- | --- | --- | --- | --- | --- |
| N#Cc1c(-c2ccc(OCc3ccccc3)cc2)c(C(N)=O)c(N)n(N)c1=O | Enterobacter cloacae | microbial growth, well diffusion | ATCC23355 | 500 µg/mL | inhibition zone | 10 mm |
| COC1=CC2=[N+](C)CCc3c[nH]c(c32)C1=O | Babesia divergens | parasite growth, SYBR Green | – | 60 h, blood stage | IC50 | 1000 nM |
| Cc1c(C(N)=O)c(N)n(N)c(=O)c1C#N | Enterobacter cloacae | microbial growth, well diffusion | ATCC23355 | 500 µg/mL | inhibition zone | 21 mm |
| O=C1C(Br)=C(Br)C(=O)c2ccccc21 | Trichophyton mentagrophytes | microbial growth, broth dilution | ATCC9533 | 96 h | MIC | < 1.56 µg/mL |
| Cn1cc2c3c1C(=O)C(NCCc1ccc(O)cc1)=CC3=NCC2 | Babesia divergens | parasite growth, SYBR Green | – | 60 h, blood stage | IC50 | 1000 nM |
| CN(Cc1ccc(C2(C(F)(F)F)CC2)cc1)Cc1cccc2ccccc12 | Trichophyton mentagrophytes | microbial growth, disc diffusion | ATCC18748 | 0.001 µg/mL, 72 h | inhibition zone | 8.5 mm |
| O=C1C(NCCc2c[nH]c3ccccc23)=CC2=NCCc3c[nH]c1c32 | Babesia divergens | parasite growth, SYBR Green | – | 60 h, blood stage | IC50 | 970 nM |
| C[C@@H]1[C@H](O)[C@@H](C)/C=C/C=C/C=C/C=C/C=C/C=C/C=C/[C@H](O[C@@H]2O[C@H](C)[C@@H](O)[C@H](N)[C@@H]2O)C[C@@H]2O[C@](O)(C[C@@H](O)C[C@@H](O)[C@H](O)CC[C@@H](O)C[C@@H](O)CC(=O)O[C@H]1C)C[C@H](O)[C@H]2C(=O)O | Trichophyton mentagrophytes | microbial growth, broth dilution | ATCC9533 | 96 h | MIC | 8 µg/mL (≈ 8.66 µM) |
| N#Cc1c(-c2ccc(OCc3ccccc3)cc2)c(C(N)=S)c(N)n(N)c1=O | Enterobacter cloacae | microbial growth, well diffusion | ATCC23355 | 500 µg/mL | inhibition zone | 15 mm |
| CN(Cc1ccc(C(C)(C)C)cc1)Cc1cccc2ccccc12 | Trichophyton mentagrophytes | microbial growth, disc diffusion | ATCC18748 | 0.0005 µg/mL, 72 h | inhibition zone | 14.5 mm |
| COC(CNC1=CC2=NCCc3c[nH]c(c32)C1=O)c1c[nH]c2ccccc12 (stereo not drawn) | Babesia divergens | parasite growth, SYBR Green | – | 60 h, blood stage | IC50 | 578 nM |
| Cc1c(C(N)=S)c(N)n(N)c(=O)c1C#N | Enterobacter cloacae | microbial growth, well diffusion | ATCC23355 | 500 µg/mL | inhibition zone | 19 mm |
